Only some compounds are listed: those with a hit (about 2.1% of all), similar ones and a draw of the others.
aDG glyco up – activators of alpha-DG glycosylation, primary screen, uHTS, Pro5-aDG cells, AlphaScreen; alpha-DG glycosylation AlphaScreen (IIH6); 0% Pro5, 100% B10-LARGE cell signal; activation, % at 10 µM; 0.22% of 360,000 active; AID 624168, 2012;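 active means activation of at least 8% versus controls, or a plate z-score of at least 8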;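 further: Pro5 are CHO cells carrying HIG-tagged alpha-DG that lacks glycosylation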
PfG6PD inh – PfG6PD enzyme inhibitors, primary screen, biochemical, fluorescence intensity, uHTS; glucose-6-phosphate dehydrogenase-6-phosphogluconolactonase (Plasmodium falciparum 3D7); PfGluPho enzyme, NADPH resazurin-diaphorase fluorescence; inhibition, % at 20 µM; 0.78% of 350,000 active; AID 504690, 2011;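 active means inhibition reaching at least a set limit at 20 µM in the primary screen, cut at about 59% in these data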;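 further: 0% = DMSO wells with substrate and 100% = DMSO wells lacking glucose-6-phosphate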
Cardio protect – cardioprotection against H2O2-induced cell death, primary screen, uHTS, H9c2 cells, ATPLite luminescence | H9c2 cardiomyocytes, H2O2 injury protection, 2 h | protection from H2O2 cell death, % at 20 µM | 0.63% of 360,000 active;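 active means compounds giving at least 50% protection of heart cells from peroxide-induced death in the single-dose screen, raw or plate-pattern-corrected value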;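 further: 0% = DMSO wells with peroxide and 100% = DMSO wells without peroxide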
HKDC1 inhibitor – HKDC1 hexokinase inhibitors, primary screen, biochemical, fluorescence, uHTS | recombinant HKDC1, G6PDH/diaphorase resazurin coupled fluorescence | inhibition, % at 20 µM | 0.16% of 340,000 active | AID 493160, 2011;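 active means inhibition above about 35% when tested at 20 µM, limit read from the data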;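 further: plate controls were DMSO wells with enzyme for no effect and DMSO wells lacking enzyme for full effect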
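Test system: recombinant HKDC1 (HK5) hexokinase enzyme, produced in-house / Doses: 20 µM test compound, 1% DMSO / Timing: 90 min, room temperature / Detection: G6PDH/diaphorase-coupled fluorescence, 1 mM NADP, 100 µM resazurin, 525/613 nm / Control set: DMSO wells with and without enzyme mix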
UCH37 inh – inhibitors of human UCH37 deubiquitinase, primary screen, biochemical, Ub-AMC cleavage, fluorescence | Ubiquitin carboxyl-terminal hydrolase isozyme L5 (Homo sapiens), Q9Y5K5 | purified proteasome/UCH37 | inhibition, % (test concentration not listed) | 0.33% of 330,000 active | AID 588478, 2011;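 active means mean inhibition over replicate wells above about 20%, limit read from the data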;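 further: 0% = compound-free wells with enzyme and 100% = wells lacking proteasome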
Target sequence (Q9Y5K5 whole entry, looked up): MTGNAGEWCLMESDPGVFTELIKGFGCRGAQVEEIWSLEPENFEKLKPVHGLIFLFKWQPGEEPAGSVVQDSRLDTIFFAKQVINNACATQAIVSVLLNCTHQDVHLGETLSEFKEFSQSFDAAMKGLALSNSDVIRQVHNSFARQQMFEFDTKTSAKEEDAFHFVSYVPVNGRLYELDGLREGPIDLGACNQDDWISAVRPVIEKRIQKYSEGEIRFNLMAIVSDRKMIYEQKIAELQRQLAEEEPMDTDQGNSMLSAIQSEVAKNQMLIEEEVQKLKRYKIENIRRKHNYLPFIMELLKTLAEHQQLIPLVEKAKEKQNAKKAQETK
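Material: Human UCH37 enzyme supplied as purified proteasome complex | Schedule: 30 min compound-proteasome preincubation then 25 min substrate reaction, room temperature | Detection: AMC fluorescence from Ub-AMC cleavage, excitation 355 nm, emission 460 nm | Benchmarks: Wells without proteasome as full block, compound-free enzyme plus substrate as uninhibited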
B2AR ag – beta2AR agonists driving receptor internalization, primary screen, cell-based, FAP fluorogen, flow cytometry; Beta-2 adrenergic receptor (Homo sapiens), P07550; Am2.2-beta2AR cells; response, % (test concentration not listed); 0.43% of 340,000 active; AID 504454, 2011;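 active means response above a set limit, near 3 SD of response in nonfluorescent compounds, cut at about 42% in these data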
Target sequence (P07550 whole entry, looked up): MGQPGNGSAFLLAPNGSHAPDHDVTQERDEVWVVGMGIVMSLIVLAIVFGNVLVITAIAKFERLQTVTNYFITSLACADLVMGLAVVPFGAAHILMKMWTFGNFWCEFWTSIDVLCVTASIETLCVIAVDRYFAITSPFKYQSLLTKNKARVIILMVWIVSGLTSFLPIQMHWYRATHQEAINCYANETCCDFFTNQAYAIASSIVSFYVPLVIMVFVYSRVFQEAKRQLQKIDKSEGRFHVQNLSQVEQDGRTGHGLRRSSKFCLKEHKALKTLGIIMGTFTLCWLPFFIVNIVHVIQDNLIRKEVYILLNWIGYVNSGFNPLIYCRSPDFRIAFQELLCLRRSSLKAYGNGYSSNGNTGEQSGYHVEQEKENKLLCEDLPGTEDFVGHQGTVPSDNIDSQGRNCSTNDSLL
Beta2AR ag CP1 – beta2AR agonists via receptor internalization, confirmation, cell-based, FAP fluorogen, flow cytometry, single point, cherry pick 1; shares compounds with B2AR ag; Am2.2-beta2AR cells, FAP surface receptor; active compounds read low; percent response (surface receptor), % at 10 µM; 25% of 1,100 active; AID 540358, 2011;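 active means surface receptor percent response at or below 58%, roughly 3 SD from nonfluorescent compounds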
FAP fluor counter – flagged in Am2.2 fluorescence counterscreen for beta-2AR agonists; shares compounds with B2AR ag; Am2.2 cells, FAP fluorogen flow cytometry; active compounds read low; calls only at 10 µM; 1,100 tested, under 10 active;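 active means percent response below a set limit in fluorescence channel 1 and below 50% in channel 8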
Active calls of the source: *; i = inactive; . = no result shown; + = active, no number.

SMILES | aDG glyco up | PfG6PD inh | Cardio protect | HKDC1 inhibitor | UCH37 inh | B2AR ag | Beta2AR ag CP1 | FAP fluor counter
O=C(NN=Cc1cc(Br)cc(Br)c1O)c1cccc(N2CCCC2=O)c1 | . | . | . | . | -0.6 | . | . | .
O=C(COc1ccc(C=NNC(=O)C(=O)N2CCCCC2)cc1)Nc1ccccc1Cl | . | . | . | . | 0.7 | . | . | .
CCN(CC)CCNC(=O)C(=NO)c1ccccn1 | . | . | . | . | 3.8 | . | . | .
Cc1ccc(NC(=O)C(c2ccc(Cl)cc2)N2CCCCC2)cc1 (stereo not drawn) | 0.7 | -1.8 | -14.7 | 3.8 | 0.5 | 46.8* | 35.8* | i
CC(=NNC(=O)C(C)Sc1ccccc1)c1ccc([N+](=O)[O-])cc1 (stereo not drawn) | . | . | . | . | 4.6 | . | . | .
C=CCn1cnc2c(c1=O)c1nc3ccccc3nc1n2N=Cc1cccc(OC)c1 | . | . | . | . | 1.1 | . | . | .
O=[N+]([O-])c1ccc(O)c2cccnc12 | -0.2 | 8.1 | 0.1 | 18.4 | 14.6 | -4.6 | . | .
Cc1cnn(-c2nc(-c3ccccc3)cc(-c3ccccc3)n2)c1 | 1.5 | 23.0 | 5.7 | -8.4 | 1.1 | 42.2* | 16.1* | i
O=C(OCc1c(F)cccc1Cl)c1cnc2ccccc2n1 | -0.1 | -25.6 | -0.8 | -4.6 | 2.4 | 46.1* | 107.8 | i
Cc1cc(C)c2c(c1)C(=NNc1ccc(S(N)(=O)=O)cc1[N+](=O)[O-])CCC2 | . | . | . | . | 6.8 | . | . | .
COc1ccc2c(c1OC)CN1CCc3cc4c(cc3[C@@H]1[C@@H]2O)OCO4 | 0.1 | -1.8 | -6.4 | -0.7 | 1.2 | -8.4 | . | .
S=c1nc2ccccc2c2nc(-c3ccccc3)[nH]n12 | 0.0 | 40.5 | 0.8 | -20.5 | . | 2.3 | . | i
COc1cc(C=NNC(=O)c2ccc(-c3ccccc3)cc2)cc(OC)c1OC(C)=O | . | . | . | . | -13.6 | . | . | .
CC(O)c1c(OCc2ccccc2)ncnc1OCc1ccccc1 (stereo not drawn) | 0.4 | -8.8 | -18.0 | -0.4 | 1.7 | 98.2* | 112.2 | i
COc1ccc(OC)c(CCNC(=O)C2CCN(c3nnc(-n4cccc4)s3)CC2)c1 | -0.2 | -1.0 | 6.3 | -1.2 | 4.9 | 51.2* | 88.7 | i
COc1ccc(OCC(=O)Nc2ccc(NC(=O)c3cccs3)cc2)cc1 | -0.1 | -13.0 | -2.0 | -5.0 | 2.2 | 54.5* | 74.5 | i
CC(=NNC(=S)Nc1ccc(C)cc1)c1cccc(N)c1 | . | . | . | . | -16.8 | . | . | .
Cc1ccccc1C(=O)N1CCC(C(=O)N2CCN(c3ncccn3)CC2)CC1 | 0.1 | -2.1 | -7.7 | 1.2 | -1.1 | -2.3 | . | .
OC(CNCc1ccccc1)c1ccccc1 (stereo not drawn) | -0.1 | 5.9 | -0.9 | -4.3 | 2.4 | -4.8 | 109.7 | i
CC(C)(C)C1CCC(C(=O)Nc2ccccc2)CC1 (stereo not drawn) | -0.1 | -6.8 | -3.7 | 1.7 | 0.5 | 51.2* | 63.5 | i
COc1cccc(C=NNc2ccc(C(=O)O)cc2)c1O | . | . | . | . | 17.2 | . | . | .
Cc1ccc(S(=O)(=O)Nc2ccncc2)c(C)c1N(C)S(=O)(=O)c1ccc(F)cc1 | -0.1 | 1.3 | 0.0 | -6.0 | 4.7 | 83.9* | 106.0 | i
COc1ccc(-c2cc(C)no2)cc1S(=O)(=O)N1CCOc2ccc(Cl)cc21 | 0.2 | -1.6 | -0.6 | -6.6 | 2.5 | 46.4* | 121.1 | i
O=c1cc(CN2CCN(S(=O)(=O)c3ccc4c(c3)OCCO4)CC2)c2ccc(O)cc2o1 | 0.0 | -6.7 | 24.7 | 2.6 | -428.7 | 3.3 | . | .
CN(C)c1ccc(C=NNC(=O)CCCO)cc1 | . | . | . | . | -306.5 | . | . | .
SMILES | aDG glyco up | PfG6PD inh | Cardio protect | HKDC1 inhibitor | UCH37 inh | B2AR ag | Beta2AR ag CP1 | FAP fluor counter
O=C(C[n+]1ccccc1)NN=Cc1ccco1 | . | . | . | . | 1.9 | . | . | .
CCOC(=O)c1c(NC(=O)COc2ccccc2OCC)sc2c1CC(C)(C)NC2(C)C | -0.7 | 9.3 | -10.8 | -0.6 | -2.7 | 61.6* | 59.4 | i
Cc1ccc(S(=O)(=O)N=C(c2ccccc2)N(C)S(=O)(=O)c2ccc(C)cc2)cc1 | . | . | . | . | 4.6 | . | . | .
COc1ccc(C=NNC(=O)c2cc[n+]([O-])cc2)cc1OC | . | . | . | . | 8.0 | . | . | .
COC(=O)Nc1ccc(S(=O)(=O)N2CCCc3cccc(O)c32)cc1 | 1.4 | -7.0 | -12.1 | -4.5 | 2.0 | 52.3* | 81.7 | i
COC(=O)c1ccc(C(=O)OC)c(-n2c(=O)c3ccccc3c3ccccc3c2=O)c1 | -0.3 | -6.4 | -5.7 | 2.1 | 1.2 | 54.5* | 104.5 | i
O=C(NN=Cc1ccc([N+](=O)[O-])cc1)c1cccnc1 | . | . | . | . | 11.5 | . | . | .
Cn1nnnc1Sc1ncnc2scc(-c3ccc(Br)cc3)c12 | -0.1 | -0.1 | -8.2 | 19.2 | 0.1 | 67.8* | 32.4* | i
COc1cccc(NS(=O)(=O)c2ccc3c(c2)CCCN3C(C)=O)c1 | 0.1 | 3.3 | -8.9 | -11.1 | 3.8 | 46.6* | 115.8 | i
COc1ccc(C=NNc2nnc(C)n2N)cc1OC | . | . | . | . | 6.9 | . | . | .
COc1ccc(C=NNC(=O)c2ccn[nH]2)cc1COc1ccc(F)cc1 | . | . | . | . | 1.8 | . | . | .
O=C1COc2ccc(C(=O)COC(=O)/C=C/c3ccc(Br)o3)cc2N1 | 0.1 | 10.7 | -3.7 | 21.1 | . | 13.1 | . | .
NC(=O)c1cccc(N=Cc2cc(Cl)cc(Cl)c2O)c1 | -0.3 | 18.5 | 47.5 | 9.1 | -0.9 | 15.2 | . | .
CN(Cc1ccccc1)S(=O)(=O)c1ccc(NS(=O)(=O)Cc2ccccc2)cc1 | 0.0 | -19.1 | -3.7 | -1.7 | 0.8 | 47.8* | 33.7* | i
O=[N+]([O-])c1ccc(S(=O)(=O)c2cccc(C(F)(F)F)c2)nc1 | -0.3 | 26.3 | -17.5 | 6.3 | 7.0 | 56.7* | 24.2* | i
O=C1OC(c2ccccc2)(c2ccc(O)cc2)c2ccccc21 (stereo not drawn) | -0.2 | -44.6 | -1.0 | 3.5 | 2.8 | 43.4* | 76.5 | i
CC(NCc1ccc(OCc2ccc(Cl)cc2)cc1)C(O)c1ccccc1 (stereo not drawn) | 1.2 | 3.5 | -31.2 | 1.6 | 3.7 | 79.2* | 86.5 | i
O=C(Cn1nnc(-c2ccccc2)n1)Nc1ccccc1N1CCOCC1 | 0.2 | -0.1 | -6.1 | 13.8 | 2.4 | -19.1 | 43.3* | i
COc1cccc(OCc2nnc(-c3cccs3)o2)c1 | 0.5 | . | -6.2 | . | 3.8 | 50.5* | 57.8* | i

Screens: PubChem, several laboratories
